Assay outcomes deposited in PubChem by Sanford-Burnham Center for Chemical Genomics.
Most compounds without a hit are left out; they make up all but 2.3% or so of the library.
Rpn11 block: Rpn11 (PSMD14) deubiquitinase inhibitors, primary screen, biochemical, fluorescence polarization, uHTS; human 26S proteasome, Ub4-pepOG fluorescence polarization; 20S core pre-blocked with epoxomicin; inhibition, % at 20 µM; 0.59% of 360,000 active;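 active means inhibition at 20 µM, scaled to each plate's controls, above about 33%, limit read from the data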
Target sequence (O00487 whole entry, looked up): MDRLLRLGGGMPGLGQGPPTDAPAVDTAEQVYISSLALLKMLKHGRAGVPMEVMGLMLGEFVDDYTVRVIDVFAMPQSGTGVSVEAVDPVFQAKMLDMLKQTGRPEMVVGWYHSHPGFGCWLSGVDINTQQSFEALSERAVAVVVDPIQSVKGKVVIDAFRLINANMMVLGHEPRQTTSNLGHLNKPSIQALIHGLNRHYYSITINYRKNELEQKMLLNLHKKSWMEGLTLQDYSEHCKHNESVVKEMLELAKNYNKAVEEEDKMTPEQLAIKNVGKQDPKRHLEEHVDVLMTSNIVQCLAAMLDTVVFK
SUMO1 PPI mod: modulators of SUMO1 protein-protein interactions, primary screen, biochemical, uHTS. inhibition, % at 20 µM. Small ubiquitin-related modifier 1 (Homo sapiens), P63165. 0.33% of 360,000 active. SUMO1 binding to a labelled peptide, TR-FRET, 1 h; in the data active means inhibition above about 37%
Target sequence (P63165 whole entry, looked up): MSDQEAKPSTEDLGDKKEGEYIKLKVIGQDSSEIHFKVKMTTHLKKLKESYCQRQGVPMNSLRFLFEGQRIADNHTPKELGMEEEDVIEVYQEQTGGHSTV
DNMT1 block: human DNMT1 methyltransferase inhibitors, primary screen, biochemical, molecular beacon, fluorescence, HinP1I cleavage, uHTS; inhibition (reported as % activation of signal), % at 10 µM; AID 588458, 2011; 0.83% of 360,000 active; DNA (cytosine-5)-methyltransferase 1 (Homo sapiens), P26358; in the data active means inhibition above about 50%
Scp-1 inhibitor: Scp-1 phosphatase inhibitors, primary screen, biochemical, colorimetric, uHTS | Carboxy-terminal domain RNA polymerase II polypeptide A small phosphatase 1 (Homo … | Recombinant Scp1, phosphopeptide, malachite green phosphate absorbance | inhibition, % at 20 µM | 0.88% of 340,000 active | AID 493091, 2011;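 active means inhibition above about 50% at 20 µM, limit read from the data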;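 further: plate controls were DMSO wells with enzyme for no effect and wells lacking enzyme for full effect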
Target sequence (Q9GZU7 76-261 limits assumed): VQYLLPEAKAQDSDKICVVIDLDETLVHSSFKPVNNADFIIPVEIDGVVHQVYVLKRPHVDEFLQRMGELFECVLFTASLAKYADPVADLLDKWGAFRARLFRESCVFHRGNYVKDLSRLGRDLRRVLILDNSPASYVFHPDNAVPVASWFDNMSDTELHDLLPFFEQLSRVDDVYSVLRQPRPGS
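Test system: SCP-1 catalytic domain; Buffer or medium: Acidic Tris acetate buffer with magnesium and detergent; Also added: Phosphorylated 17-residue peptide substrate; Compound: single 20 µM dose, 1% DMSO; Schedule: enzyme reaction 45 min at room temperature, colour 5 min, stabilisation 30 min; Signal: Phosphate-binding colour reagent, absorbance read at 630 nm.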
STEP inh: STEP phosphatase inhibitors, primary screen, biochemical, fluorescence intensity, uHTS; Tyrosine-protein phosphatase non-receptor type 5 (Homo sapiens), P54829; recombinant STEP, OMFP fluorogenic substrate; inhibition, % at 20 µM; 0.25% of 360,000 active; AID 588621, 2011;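 active means inhibition at 20 µM, scaled per plate between control wells, above about 37%, limit read from the data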;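 further: 0% = DMSO with enzyme and substrate and 100% = substrate only without enzyme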
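Test system: STEP tyrosine phosphatase / Reagent: OMFP at 25 µM / Doses: 20 µM, 1% DMSO / Read-out: percent inhibition scaled to no-enzyme and uninhibited-enzyme controls, plate-pattern corrected / Detection: FITC-channel fluorescence of OMFP product / Medium: Bis-Tris buffer pH 6.0, 2.5 mM DTT, 0.005% Tween 20 / Schedule: 20 min at room temperature, dark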
LMPTP inh: LMPTP phosphatase inhibitors, primary screen, biochemical, fluorescence intensity, uHTS | Low molecular weight phosphotyrosine protein phosphatase (Homo sapiens), P24666 | recombinant LMPTP-A, OMFP fluorogenic substrate | inhibition, % at 20 µM | 0.22% of 360,000 active;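 active means compounds that cut the enzyme signal by at least half of the control window in the single-dose screen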;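 further: plate controls were DMSO wells with enzyme plus substrate for no effect and substrate without enzyme for full effect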
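Test system: LMPTP-A, protein tyrosine phosphatase of low molecular weight; Input: 0.625 nM enzyme; Incubation: 50 min dark incubation at room temperature; Signal: endpoint fluorescence intensity from OMFP dephosphorylation; Read-out basis: % inhibition versus control wells.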
Scp-1 conf: Scp-1 phosphatase inhibitors, retest, confirmation, biochemical, colorimetric, single concentration | inhibition, % at 20 µM | 61% of 2,500 active | recombinant SCP-1 catalytic domain, phosphate release, malachite green absorbance | shares compounds with Scp-1 inhibitor;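 active means inhibition of at least 30% at 20 µM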;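 further: plate controls were DMSO with enzyme for no effect and buffer wells lacking enzyme for full effect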
Scp-1 MG ctr: colorimetric readout interference by compounds, confirmation, artefact control for Scp-1 inhibitor project, biochemical, single concentration; shares compounds with Scp-1 inhibitor; Colorimetric interference counterscreen, malachite green absorbance 630 nm; apparent inhibition (interference), % at 20 µM; 2,500 tested, under 10 active;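 active means inhibition of at least 30% at 20 µM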;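 further: compounds added after enzyme reaction finished so only phosphate colour detection is probed; plate controls were DMSO wells with completed Scp-1 reaction for no effect and substrate wells lacking enzyme for full effect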
Scp1 DSF: Scp-1 binding by thermal shift, confirmation, orthogonal assay for Scp-1 inhibitor project, biophysical, differential scanning fluorimetry; AID 540329, 2011; 25% of 1,500 active; shares compounds with Scp-1 inhibitor; thermal shift relative to vanadate control, % at 40 µM; Recombinant SCP1, Sypro Orange thermal shift Tm;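 active means substances whose mean melting-temperature shift, as a percentage of the reference inhibitor's shift, reaches about 5.3%, limit read from the data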;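 further: 0% = Tm of DMSO wells and 100% = Tm with sodium orthovanadate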
DNMT1 interf DR: spectral interference with molecular beacon fluorescence, dose response, artefact control for DNMT1 inhibitor project, biochemical, fluorescent molecular beacon. IC50, µM. AID 602382, 2012. shares compounds with DNMT1 block. 200 tested, under 10 active. spectral interference counter-screen; call rule not given here
DNMT1 confirm: DNMT1 methyltransferase inhibitor retest, confirmation, biochemical, molecular beacon, fluorescence, single concentration; AID 602385, 2012; 8% of 2,300 active; DNMT1 molecular beacon HinP1I cleavage; inhibition, % at 10 µM; shares compounds with DNMT1 block;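 active means average inhibition of at least 30% in the single-concentration confirmation test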
DNMT1 interf: beacon fluorescence artifact counter-screen | AID 602387 | DNMT1 molecular beacon spectral interference counterscreen, fluorescence 485/520 | 1% of 2,300 active | activation (fluorescence interference), % at 10 µM | shares compounds with DNMT1 block;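 active means activation of at least 30% at 10 µM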;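 further: DNMT1 catalytic domain with a HinP1I cleavage step and a FAM/dabcyl DNA beacon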
Rpn11 inh conf: Rpn11 (PSMD14) deubiquitinase inhibitors, confirmation, biochemical, fluorescence polarization, single concentration. shares compounds with Rpn11 block. purified human 26S proteasome, Ub4-pepOG fluorescence polarization; proteasome pretreated with epoxomicin. inhibition, % at 20 µM. 29% of 1,900 active. AID 602318, 2012
MMP-2 inh: MMP-2 enzyme inhibition, confirmation, counter-screen for RPN11 inhibitor project, biochemical, fluorescence, single concentration | shares compounds with Rpn11 block | recombinant MMP-2, FRET peptide cleavage fluorescence | inhibition, % at 20 µM | 4% of 1,900 active | AID 602330, 2012;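 further: human MMP-2 activated beforehand with APMA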
Thrombin inh: bovine thrombin protease inhibition, confirmation, counter-screen for Rpn11 inhibitor project, biochemical, fluorescence polarization, single concentration | shares compounds with Rpn11 block | bovine thrombin cleavage of Ub4-pepOG | inhibition, % at 20 µM | 13% of 1,900 active | AID 602333, 2012;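 active means mean inhibition at least 40% at 20 µM, or signal 3 deviations below plate average, so some actives read negative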;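 further: plate controls were thrombin with DMSO for no effect and buffer wells lacking thrombin for full effect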
Active calls of the source: *; / = not tested or not shown. Unless noted, no stated cut-off is given here; in the data, active means inhibition above about 40%; inactive means the rest.

SMILES	Rpn11 block	SUMO1 PPI mod	DNMT1 block	Scp-1 inhibitor	STEP inh	LMPTP inh	Scp-1 conf	Scp-1 MG ctr	Scp1 DSF	DNMT1 confirm	DNMT1 interf	Rpn11 inh conf	MMP-2 inh	Thrombin inh	others
O=c1c(Cl)c(N/N=C/c2ccc(Br)cc2)cnn1-c1ccccc1	96*	-2	90*	59*	2	52*	61*	-20	-12	3	-1	47*	-26	13
Cc1nn(-c2ccccc2)c(Cl)c1/C=N/NC(=O)c1cccc(S(=O)(=O)N2CCCC2)c1	40*	-1	25	94*	26	4	17	-14	/	/	/	28	31	-10
CCC(C)Sc1ccc([C@H]2N[C@@](Cc3ccccc3)(C(=O)OC)[C@H]3C(=O)N(C)C(=O)[C@@H]23)cc1 (some centres undefined)	-9	5	2	-7	4	2	/	/	/	/	/	/	/	/
COc1ccc(-c2cc(C(=O)NN)n(-c3ccccc3)n2)cc1	1	4	-8	3	-1	-1	/	/	/	/	/	/	/	/
O=C(O)c1cc(-c2ccco2)nn1-c1cccc(Cl)c1	42*	44*	105*	66*	16	8	58*	-15	8.4*	7	-2	19	15	6
NC(=O)c1ccc(-c2ccc(Br)cc2)o1	-17	-15	-2	-3	-4	1	/	/	/	/	/	/	/	/
CCc1nc2oc3ccccc3c(=O)c2c(=O)n1-c1ccc(C)cc1	68*	11	78*	65*	5	47	56*	-16	4	5	1	47*	-18	22
CC(=O)Nc1ccc(S(=O)(=O)NN=c2sc3ccccc3n2C)cc1N	12	22	14	/	12	5	/	/	/	/	/	/	/	/
O=C(Nc1ccc(-c2nc3ccccc3s2)c(O)c1)C1=COCCO1	48*	2	70*	98*	22	53*	71*	-7	9.9*	5	5	43*	38	-20
COc1ccc(O)c(/C=N/NC(=O)c2c(C)nnn2-c2nonc2N)c1	171*	-5	96*	100*	68*	16	86*	-9	-12	6	1	184*	21	26
CCCS(=O)(=O)NC(=O)C1(C)CCCN(C(=O)c2ccccc2F)C1 (centres undefined)	-4	-3	2	/	0	-1	/	/	/	/	/	/	/	/
O=C(O)c1ccc(COc2ccccc2/C=C2/NC(=O)N(c3cccc(Cl)c3)C2=O)cc1	56*	-3	0	66*	3	19	65*	-15	3	/	/	56*	19	15
Cc1ccc(C(=O)O)cc1-c1ccc(/C=C2/NC(=O)N(c3ccccc3)C2=O)o1	42*	25	92*	63*	5	4	68*	-12	13*	34*	-2	75*	18	31	DNMT1 interf DR=>99
CC1CCc2sc(NC(=O)C3CC(Cl)=CCC3C(=O)O)c(C#N)c2C1 (centres undefined)	3	-1	2	-8	2	1	/	/	/	/	/	/	/	/
CSc1ccc(/C=N/NC(=O)c2ccc(C)c(C)c2)cc1	61*	0	6	83*	5	13	59*	-11	-21	/	/	25	38	7
Cc1ccc(NS(=O)(=O)c2ccc(-c3coc(C)n3)cc2)c(Cl)c1	4	25	-3	/	1	0	/	/	/	/	/	/	/	/
COc1ccc(Cc2c(C3CCCCC3)nc3cc(C)c(Br)c(C)n23)c(C)c1	/	2	/	/	/	3	/	/	/	/	/	/	/	/
Cc1ccc(-n2c(=O)c3cc4c(=O)n(-c5ccc(C)c(C)c5)c(=O)c4c(C(=O)c4ccc(C(=O)O)cc4)c3c2=O)cc1C	109*	90*	34	91*	97*	83*	75*	-11	10*	/	/	4	11	39
Cc1cc2nc(-c3ccc(SCc4ccccc4C#N)nc3)[nH]c2cc1C	10	9	30	0	3	2	/	/	/	/	/	/	/	/
O=C(O)c1ccc(COc2ccccc2C=C2C(=O)c3ccccc3C2=O)cc1	46*	19	0	68*	4	1	69*	-14	8.2*	/	/	66*	-18	15
Cc1cc(C)nc(NC(=O)c2c(F)c(F)c(F)c(C(=O)Nc3cc(C)cc(C)n3)c2F)c1	8	-5	4	1	-1	-2	/	/	/	/	/	/	/	/
COc1ccccc1C1C2=C(N=C3SCC(=O)N31)c1ccccc1CC2 (centres undefined)	-8	4	-5	3	-5	2	/	/	/	/	/	/	/	/
